Experimental data: publication PMC8212709 (Clinical and Translational Science, 2021)

How the values were obtained:
[1] = rats, nonclinical, no reference given, cited from earlier work
[2] = test system: rat collagen‐induced arthritis model; settings: nonclinical, no reference given; cited from earlier work
[3] = Plasma pharmacokinetics of TAK‐020; type: in vivo, human (healthy subjects); settings: for half-life / Tmax: human, plasma
In short: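 In the MRD part, healthy subjects took oral test compound q.d. (3.75–60 mg) or placebo, with sampling on days 1 and 9. Plasma levels were measured by validated HPLC-MS/MS (LLOQ 0.10 ng/mL). Noncompartmental parameters used actual sampling times, with geometric mean and %CV for Cmax and AUC. Accumulation ratios were based on Cmax and AUC24, plus the LS-mean ratio AUC24 (day 9):AUC∞ (day 1).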

[4] = target: BTK (Homo sapiens, UniProt Q06187); assay: BTK occupancy assay in whole blood cell lysates; type: in vivo
In short: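 Healthy subjects in SRD cohorts 1–4 (6 test compound, 2 placebo per cohort) took a single oral dose (0.1 mg starting dose, given as solution) or placebo while fasted. Unoccupied BTK in whole-blood cell lysates was captured by a biotin-modified covalent probe of the test compound. Occupancy was computed per postdose time up to 96 h as 100 − [100 × (BTK concentration ÷ predose BTK concentration)].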

BTK, sequence (Q06187 whole entry): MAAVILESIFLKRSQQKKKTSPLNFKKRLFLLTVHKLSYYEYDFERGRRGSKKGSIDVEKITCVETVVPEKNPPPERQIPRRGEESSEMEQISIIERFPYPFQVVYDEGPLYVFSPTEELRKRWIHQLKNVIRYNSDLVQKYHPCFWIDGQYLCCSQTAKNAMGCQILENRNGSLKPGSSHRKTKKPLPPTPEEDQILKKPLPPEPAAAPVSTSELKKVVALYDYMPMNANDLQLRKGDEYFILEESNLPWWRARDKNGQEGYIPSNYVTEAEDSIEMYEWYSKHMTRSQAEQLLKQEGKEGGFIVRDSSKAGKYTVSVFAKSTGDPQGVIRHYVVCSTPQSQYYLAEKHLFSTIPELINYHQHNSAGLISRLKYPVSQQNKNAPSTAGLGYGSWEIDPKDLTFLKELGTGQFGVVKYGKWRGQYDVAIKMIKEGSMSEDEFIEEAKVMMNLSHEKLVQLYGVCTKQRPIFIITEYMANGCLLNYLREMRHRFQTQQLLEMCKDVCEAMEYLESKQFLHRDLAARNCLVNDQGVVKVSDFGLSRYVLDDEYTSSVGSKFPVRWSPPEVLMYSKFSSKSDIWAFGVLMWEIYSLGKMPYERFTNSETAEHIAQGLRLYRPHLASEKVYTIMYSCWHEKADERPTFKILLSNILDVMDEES

C=CC(=O)N1CC[C@H](Oc2nc(-c3n[nH]c(=O)[nH]3)cc3ccccc23)C1 [TAK‐020]
terminal disposition phase elimination half‐life (t1/2z) ([1]; after oral administration): 4.4 to 7.3 h | oral bioavailability [1]: 13.2% | median effective dose [2]: 0.31 mg/kg per day | least‐squares means ratio of AUC24 (day 9):AUC∞ (day 1) ([3]; MRD): near unity | accumulation ratio based on AUC24 (Rac(AUC24)), geometric mean ([3]; MRD 3.75 to 60 mg q.d.): near unity | accumulation ratio based on Cmax (Rac(Cmax)), geometric mean ([3]; MRD 3.75 to 60 mg q.d.): near unity | steady‐state systemic exposure (mean dose‐normalized Cmax and AUC24) vs dose ([3]; MRD, days 1 and 9): dose‐proportional manner up to 60 mg | half-life ([3]; oral, 3.75 mg, mean t1/2z, MRD, 3.75‐mg dose, day 1): 2.59 h | half-life ([3]; oral, 3.75 mg, mean t1/2z, MRD, 3.75‐mg dose, day 9 after q.d. dosing): 2.15 h | half-life ([3]; oral, 60 mg, mean t1/2z, MRD, 60‐mg dose, day 1): 6.3 h | half-life ([3]; oral, 60 mg, mean t1/2z, MRD, 60‐mg dose, day 9 after q.d. dosing): 5.46 h | half-life ([3]; oral, half‐life, doses ≥ 2.5 mg (abstract)): 3 to 9 h | half-life ([3]; oral, mean half‐life in plasma, q.d. dosing): 2 to 6 h | Tmax ([3]; oral, median Tmax, MRD 3.75 to 60 mg, after a single dose on day 1): 0.5 to 0.75 h | Tmax ([3]; oral, median Tmax, MRD 3.75 to 60 mg, day 9 after q.d. dosing): 0.75 to 1 h | Tmax ([3]; po, median time to maximum plasma concentration (Tmax), single and multiple doses (abstract)): 0.75 to 1 h | duration of BTK occupancy > 70% ([4]; SRD, 2.5‐mg and 4.4‐mg doses, longest duration investigated): > 96 h | BTK occupancy, maximum and sustained ([4]; SRD, single doses ≥ 2.5 mg (2.5‐mg and 4.4‐mg), blood): > 70% | duration of > 80% BTK occupancy ([4]; single doses of 2.5 and 4.4 mg, postdose): 72 h | BTK occupancy (%) of TAK‐020 binding sites ([4]; single doses of 2.5 and 4.4 mg, up to 72 hours postdose): > 80% | duration of BTK saturation ([4]; single doses ≥2.5 mg): > 24 h
